Source: article PMC3158460 (Molecular cell, 2011)
Residues, ends and D or L forms follow the SMILES beside them.

Assays:
[1] = molecular target: FITC-labeled NuMA peptide (aa 1886-1912) (human) (UniProt Q14980); experiment: fluorescence polarisation + ITC
[2] = molecular target: mInsc22 (aa 19-40), peptide of the fluorescence assays (mouse); experiment: fluorescence polarisation
LGN TPR repeats = molecular target: T1, LGN TPR repeats (Mus musculus, UniProt Q8VDU0); conditions: fit of the LGN TPR0-7/NuMA fluorescence polarization binding curve; Fig. 2C
T1 sequence (Q8VDU0 22-357): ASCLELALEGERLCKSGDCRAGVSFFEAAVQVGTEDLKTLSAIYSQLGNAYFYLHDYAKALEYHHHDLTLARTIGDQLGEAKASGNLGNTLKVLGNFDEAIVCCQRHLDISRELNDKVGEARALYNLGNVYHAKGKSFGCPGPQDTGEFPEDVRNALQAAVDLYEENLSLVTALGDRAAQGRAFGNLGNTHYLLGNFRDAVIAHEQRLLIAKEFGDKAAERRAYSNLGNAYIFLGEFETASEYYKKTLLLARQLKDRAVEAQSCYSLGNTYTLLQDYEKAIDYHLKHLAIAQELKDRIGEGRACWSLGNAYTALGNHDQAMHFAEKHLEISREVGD
In short: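 Fluorescence polarization at 25 °C using a fluorimeter with an automated polarizer. A FITC-labeled human NuMA peptide (~1 μM) was titrated with mouse LGN TPR0-7 in 50 mM Tris pH 8.0, 100 mM NaCl, 1 mM DTT, 1 mM EDTA. The LGN fragment was expressed from a modified pET32a vector in E. coli BL21(DE3) at 16°C and purified by Ni2+-NTA then size-exclusion chromatography.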

Mud peptide (Drosophila) = experiment: fluorescence polarisation
[3] = molecular target: NuMA_C (1898-1912) (human) (UniProt Q14980); experiment: fluorescence polarisation
[4] = molecular target: mInsc38 (aa 20-57) (mouse); experiment: fluorescence polarisation
[5] = molecular target: NuMA_N (1885-1898) (human) (UniProt Q14980); experiment: fluorescence polarisation

Q: Which Kd [1] does the source give for LGN (aa 15-479) (domain or fragment) here?
A: The Kd was 60 nM.

Q: “LGN TPR4-7 (aa 191-350) (domain or fragment)” was tested. Which fold decrease in binding affinity (against LGN TPR0-7) [2] did it give?
A: The fold decrease in binding affinity (against LGN TPR0-7) was 10 fold.

Q: How did the “Hill coefficient of LGN/NuMA binding curve” value (LGN TPR repeats) turn out when `CC[C@H](C)[C@H](NC(=O)[C@H](CCCNC(=N)N)NC(=O)[C@H](CC(N)=O)NC(=O)[C@H](Cc1c[nH]c2ccccc12)NC(=O)[C@H](CC(=O)O)NC(=O)[C@H](CC(=O)O)NC(=O)[C@H](CC(C)C)NC(=O)[C@H](CCC(N)=O)NC(=O)[C@H](CCC(=O)O)NC(=O)[C@@H]1CCCN1C(=O)[C@H](CCC(=O)O)NC(=O)[C@H](CC(=O)O)NC(=O)[C@H](CCC(N)=O)NC(=O)[C@H](CS)NC(=O)[C@@H](NC(=O)CNC(=O)[C@H](CCSC)NC(=O)[C@H](Cc1ccc(O)cc1)NC(=O)[C@H](Cc1ccccc1)NC(=O)[C@H](CO)NC(=O)[C@@H](N)CC(N)=O)[C@@H](C)O)C(=O)N[C@@H](C)C(=O)N[C@@H](CCC(=O)O)C(=O)N[C@@H](CC(C)C)C(=O)N[C@@H](CCC(N)=O)C(=O)N[C@@H](CCC(N)=O)C(=O)N[C@@H](CCCNC(=N)N)C(=O)O` [NuMA] (H-NSFYMGTCQDEPEQLDDWNRIAELQQR-OH; N-terminus and C-terminus assumed) was run?
A: The value was roughly 2.0.

Q: LGN(15-350) (domain or fragment) was tested. Which Kd (Mud peptide (Drosophila)) did it give?
A: Its Kd is 230 nM.

Q: What about the Kd [3] of the same compound?
A: Its Kd is 67100 nM.

Q: And the Kd [4]?
A: Its Kd is 47 nM.

Q: What about the Kd [5] of the same compound?
A: Its Kd is 31700 nM.

Q: Which fold decrease in NuMA binding (against the longer LGN fragments) [1] does the source give for LGN (aa 27-350) (domain or fragment) here?
A: Its fold decrease in NuMA binding (against the longer LGN fragments) is 200 fold.
